Measured values pooled from the literature.
Lines come from different studies, so protocols differ.
Target: Tyrosine-protein kinase Lyn (LYN, Homo sapiens, UniProt P07948)

| Compound | test | conditions | quantity | value |
| --- | --- | --- | --- | --- |
| CCN(CC)CCNC(=O)c1c(C)[nH]c(/C=C2\C(=O)Nc3ccc(F)cc32)c1C | enzyme activity, inhibitor | 10 µM | inhibition | 98% |
| Clc1ccc(Nc2nnc(Cc3ccncc3)c3ccccc23)cc1 | cell-free assay | 0.5 µM | remaining signal | 91.8% |
| CC(=O)c1c(NS(C)(=O)=O)c2cc(-c3ccc(Cl)cc3)c(-c3ccc(Cl)cc3Cl)nc2n(C)c1=O | cell-free assay, competition with immobilised ligand | 1 µM | remaining binding | 100% |
| CC1(C)NC(=O)c2[nH]c3c(Cl)c(Cl)ccc3c2C1C#N (stereo not drawn) | thermal stability, DSF | 10 µM | ΔTm | 0.2 °C |
| O=c1cc(-c2cccc3c2Sc2ccccc2S3)oc(N2CCOCC2)c1 | enzyme activity, inhibitor | 0.5 µM | remaining activity | 106% |
| CN(C(=O)c1ccccc1)c1cc(N(C)c2ccc3c(c2)CCc2ccc(C(=O)NCCN4CCOCC4)cc2C3=O)ccc1F | cell-free assay, competition with immobilised ligand | 1 µM | remaining binding | 86% |
| CNCc1ccc(-c2cc(-c3nc(-c4ccc(S(=O)(=O)C(C)C)cc4)cnc3N)on2)cc1 | enzyme activity, inhibitor | 0.4 µM | inhibition | 13% |
| CC(C)c1ccc(NC(=O)c2cccs2)c(-c2nc3ccccc3[nH]c2=O)c1 | enzyme activity, inhibitor | 1 µM | activity vs control | 83% |
| Cn1c2c(c3ccc(Cl)c(Cl)c31)C(C#N)C1(CCNCC1)NC2=O (racemic) | thermal stability, DSF | 10 µM | ΔTm | 0.2 °C |
| Cc1ccc(-n2nc(C(C)(C)C)cc2NC(=O)Nc2ccc(OCCN3CCOCC3)c3ccccc23)cc1 | enzyme activity, inhibitor | 10 µM | inhibition | 81% |
| O=C(Nc1cnn(-c2csc(C(=O)NC3COC3)c2)c1)Nc1ccccc1Cl | enzyme activity, inhibitor | 5 µM | remaining activity | 96.8% |
| Cn1c2c(c3ccc(Cl)c(Cl)c31)C(C#N)C1(CCOCC1)NC2=O (stereo not drawn) | thermal stability, DSF | 10 µM | ΔTm | -0.2 °C |
| CCN(CC)c1ccc(C2=NNC(=O)CC2C)cc1[N+](=O)[O-] (stereo not drawn) | enzyme activity, inhibitor | 10 µM | remaining activity | 114% |
| CNC(=O)c1cc(Oc2ccc(NC(=O)Nc3ccc(Cl)c(C(F)(F)F)c3)cc2)ccn1 | enzyme activity, inhibitor | 10 µM | inhibition | 96% |
| Nc1ncnc2occ(-c3ccc(NC(=O)Nc4cc(C(F)(F)F)ccc4F)cc3)c12 | enzyme activity, inhibitor | 20 µM | remaining activity | 1.4% |
| Cc1ccc(NC(=O)c2ccc(CN3CCN(C)CC3)cc2)cc1Nc1nccc(-c2cccnc2)n1 | enzyme activity, inhibitor | 0.5 µM | activity vs control | 59.6% |
| CNC(=O)c1cc2c(Oc3ccc(NC(=O)C4(C(=O)Nc5ccc(F)cc5)CC4)cc3)ccnc2cc1OC | enzyme activity, inhibitor, radiometric | 1 µM | inhibition | 99% |
| CC(C)(C)c1nc(-c2cccc(NS(=O)(=O)c3c(F)cccc3F)c2F)c(-c2ccnc(N)n2)s1 | enzyme activity, inhibitor, radiometric | 1 µM | remaining activity | 51% |

| Compound | test | conditions | quantity | value |
| --- | --- | --- | --- | --- |
| Cn1c2c(c3ccc(Cl)c(Cl)c31)C(C#N)C1(CCN(C(=O)OC(C)(C)C)CC1)NC2=O (racemic) | thermal stability, DSF | 10 µM | ΔTm | 0 °C |
| O=C(NC[C@@H]1[C@H]2CN(C(=O)OCc3cc(C(F)(F)F)cc(C(F)(F)F)c3)C[C@@H]12)c1ccc2[nH]nnc2c1 | cell-free assay, competition with immobilised ligand | 1 µM | remaining binding | 100% |
| CCCOc1ccc(OC)c(F)c1C(=O)c1ccc(C(=O)N[C@@H]2CNC[C@H]2NC(=O)c2ccc3[nH]ncc3c2)cc1 | enzyme activity, inhibitor | 10 µM | remaining activity | 39% |
| O=C(N1CCS(=O)(=O)CC1)N1C[C@H](c2ccc(OC(F)(F)F)cc2)C[C@H](c2nc(C3CC3)no2)C1 | cell-free assay, competition with immobilised ligand | 1 µM | remaining binding | 85% |
| Cc1ccc(NC(=O)c2ccc(C)c(C(F)(F)F)c2)cc1C#Cc1nn(C2CCC(O)CC2)c2ncnc(N)c12 (stereo not drawn) | cell-free assay, inhibitor | 10 µM | remaining signal | 0% |
| N#CC1(c2ccccn2)CCN(Cc2cc(C(=O)N3CCCC3)c(=O)n3ccccc23)CC1 | cell-free assay, competition with immobilised ligand | 1 µM | remaining binding | 99% |
| CS(=O)(=O)CCNCc1ccc(-c2ccc3ncnc(Nc4ccc(OCc5cccc(F)c5)c(Cl)c4)c3c2)o1 | cell-free assay | 0.5 µM | remaining signal | 104% |
| Cc1ccc(C(=O)Nc2ccc(CN3CCN(C)CC3)c(C(F)(F)F)c2)cc1C#Cc1cnc2cccnn12 | enzyme activity, inhibitor | 23.5 nM | remaining activity | 0.65% |
| CN1CCC2(CC1)NC(=O)c1c(c3ccc(Cl)c(Cl)c3n1C)C2C#N (racemic) | thermal stability, DSF | 10 µM | ΔTm | -0.1 °C |
| O=c1c2ccccc2[nH]c(=S)n1CCN1CCC(=C(c2ccc(F)cc2)c2ccc(F)cc2)CC1 | enzyme activity, inhibitor | 0.5 µM | remaining activity | 108% |
| CC1=C(C#N)[C@@H](c2ccc3[nH]nc(C)c3c2)C(C#N)=C(c2ccc(Cl)cc2)N1 | cell-free assay, competition with immobilised ligand | 1 µM | remaining binding | 96.8% |
| O=C1NC(=O)c2cc(Nc3ccc(F)cc3)c(Nc3ccc(F)cc3)cc21 | cell-free assay, inhibitor | 0.5 µM | remaining signal | 98.7% |
| Cn1nc(C(F)(F)F)cc1-c1cnc(N2CCc3cc(S(=O)(=O)Nc4c(F)cc(Cl)cc4F)cc(N4CCCC4=O)c32)nc1 | cell-free assay, competition with immobilised ligand | 1 µM | remaining binding | 100% |
| Cc1cnc(NC2CCOCC2)nc1-n1cnc(C(=O)NC(CN)c2cc(F)cc(Cl)c2)c1 (stereo not drawn) | enzyme activity, inhibitor, radiometric | 1 µM | remaining activity | 84% |
| Cn1c2c(Cl)c(Cl)ccc2c2cc[nH]c(=O)c21 | thermal stability, DSF | 10 µM | ΔTm | 0 °C |
| C[C@H](NC(=O)c1cnc2n1[C@](C)(Cc1ccc(C#N)cc1)C(=O)N2c1cc(Cl)c(F)c(Cl)c1)C(=O)NC1(c2ccccn2)CC1 | cell-free assay, competition with immobilised ligand | 1 µM | remaining binding | 100% |
| Cn1c2c(c3ccc(Cl)c(Cl)c31)C(C#N)C1(CCCC1)NC2=O (stereo not drawn) | thermal stability, DSF | 10 µM | ΔTm | 0 °C |
| Cc1ccc(Nc2nccc(N(C)c3ccc4c(C)n(C)nc4c3)n2)cc1S(N)(=O)=O | enzyme activity, inhibitor | 0.5 µM | remaining activity | 52.1% |
